Here are results for eleven compounds from ChEMBL document CHEMBL1123459, “Synthesis and dopaminergic binding of 2-aryldopamine analogues: phenethylamines, 3-benzazepines, and 9-(aminomethyl)fluorenes” (J Med Chem, 1986).

Each structure is given as a SMILES string.

The target in one experiment is D(2) dopamine receptor (Bos taurus, UniProt P20288). Kind of experiment: Compound was tested for inhibition of [3H]spiroperidol binding against Dopamine receptor D2. An outline of the steps: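 Washed bovine anterior pituitary membranes (500 μg protein) incubated 20 min at 37 °C with 0.2–0.3 nM [3H]spiroperidol in Tris-HCl pH 7.4, MgSO4, 2 mM EDTA, 0.1% ascorbate.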
Sequence of D(2) dopamine receptor (P20288 whole entry): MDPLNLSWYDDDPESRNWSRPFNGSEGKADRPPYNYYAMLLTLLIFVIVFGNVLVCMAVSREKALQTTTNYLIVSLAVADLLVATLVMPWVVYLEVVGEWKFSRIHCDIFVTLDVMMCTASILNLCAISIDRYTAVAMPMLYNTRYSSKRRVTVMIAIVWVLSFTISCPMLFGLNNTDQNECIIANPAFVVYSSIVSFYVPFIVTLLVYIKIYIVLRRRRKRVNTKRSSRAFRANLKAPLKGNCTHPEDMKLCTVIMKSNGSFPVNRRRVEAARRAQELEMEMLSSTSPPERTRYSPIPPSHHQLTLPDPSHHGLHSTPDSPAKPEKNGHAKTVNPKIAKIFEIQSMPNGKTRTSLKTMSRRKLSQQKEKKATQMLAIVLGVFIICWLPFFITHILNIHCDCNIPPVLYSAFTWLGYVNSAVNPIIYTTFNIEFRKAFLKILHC

The target in experiment [1] is T1, D(1A) dopamine receptor (Rattus norvegicus, UniProt P18901). Put plainly: Displacement of [3H]fenoldopam from Dopamine receptor D1 of rat striatum membranes. Type of experiment: cell membranes, Membrane.
T1 sequence (P18901 whole entry): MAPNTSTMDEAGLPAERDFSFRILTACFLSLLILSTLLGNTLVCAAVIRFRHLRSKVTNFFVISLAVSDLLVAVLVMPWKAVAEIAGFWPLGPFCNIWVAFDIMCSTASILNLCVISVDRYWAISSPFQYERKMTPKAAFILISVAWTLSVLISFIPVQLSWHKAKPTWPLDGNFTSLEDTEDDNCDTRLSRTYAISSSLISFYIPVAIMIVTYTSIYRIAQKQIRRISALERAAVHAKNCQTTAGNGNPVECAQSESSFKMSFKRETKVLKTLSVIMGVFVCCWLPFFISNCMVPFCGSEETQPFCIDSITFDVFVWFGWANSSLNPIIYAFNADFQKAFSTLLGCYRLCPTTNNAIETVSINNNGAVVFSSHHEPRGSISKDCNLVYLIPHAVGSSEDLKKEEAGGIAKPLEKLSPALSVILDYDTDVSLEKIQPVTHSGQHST
The target in experiment [2] is D(2) dopamine receptor (Bos taurus) (UniProt P20288). Kind of experiment: Compound was tested for inhibition of [3H]spiroperidol binding against Dopamine receptor D2 at 10e-5 M.
Sequence of D(2) dopamine receptor (Bos taurus) (P20288 whole entry): as the sequence (P20288 whole entry) above
Experiment [3] shares this target. Put plainly: Compound was tested for inhibition of [3H]spiroperidol binding against Dopamine receptor D2 at 10e-5 M; IA= Inactive.
Experiment [4] concerns the target T1, D(1A) dopamine receptor. Put plainly: Compound was tested for binding affinity against dDopamine receptor D1 using [3H]fenoldopam as a radioligand.

As for `CCCN(CCC)CCc1ccc(O)c(O)c1-c1ccc(O)cc1`, the Ki came to 1800 nM on D(2) dopamine receptor and 1740 nM on D(1A) dopamine receptor [1]. Turning to `NCC1c2ccccc2-c2c1ccc(O)c2O` (stereo unspecified), the inhibition in experiment [2] was 20%. On D(1A) dopamine receptor [1], this compound displayed a Ki of 380 nM. Turning to `Oc1ccc(-c2c(O)c(O)cc3c2CCNCC3)cc1`, in experiment [3], the inhibition was below 20%. The Ki at D(1A) dopamine receptor [1] is above 3000 nM. In the case of `CCCN(CCC)CCc1ccc(O)c(O)c1-c1ccccc1`, the inhibition in experiment [2] was 29%. This compound returned a Ki on D(1A) dopamine receptor [1] of 1940 nM. Take `NCC1c2cc(O)ccc2-c2c1ccc(O)c2O` (stereo unspecified): the inhibition constant Ki on D(2) dopamine receptor worked out at 5740 nM; at D(1A) dopamine receptor [1] it was 43 nM.

In turn, `Oc1c(O)c(-c2ccccc2)c2c(c1Cl)CCNCC2` registered an inhibition in experiment [2] of 27%. This compound gave a Ki on D(1A) dopamine receptor [1] of 700 nM. In experiment [3], `NCCc1ccc(O)c(O)c1-c1ccccc1` showed an inhibition below 20%. On D(1A) dopamine receptor [1], this compound returned a Ki of 1500 nM. Compound `Oc1cc2c(cc1O)CCNCC2` returned a Ki on D(1A) dopamine receptor [4] of 970 nM. On to `NCCc1ccc(O)c(O)c1-c1ccc(O)cc1`, for which, in experiment [3], the inhibition is below 20%. For the same compound, at D(1A) dopamine receptor [1], the Ki was determined as 1650 nM.

In turn, `Oc1cc2c(c(-c3ccccc3)c1O)CCNCC2` displayed an inhibition in experiment [3] below 20%. Also, the Ki at D(1A) dopamine receptor [1] is 1790 nM.

Turning to `Oc1ccc(-c2c(O)c(O)c(Cl)c3c2CCNCC3)cc1`, the inhibition in experiment [3] is below 20%. Besides, the Ki on D(1A) dopamine receptor [1] turned out to be 1630 nM.
